Test results from ChEMBL document CHEMBL1122607, “Heterocyclic analogues of chlorcyclizine with potent hypolipidemic activity” (J Med Chem, 1984).

What was measured:
[1] = test system: Rattus norvegicus; assay: Hypolipidemic activity was measured as reduction in rat serum cholesterol after oral administration in male Wistar rats at 30 mg / (kg day); format: functional
Method in brief: (§1)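 Cholesterol-fed rats given the test compound orally by gavage on the last 3 days, with controls receiving vehicle (0.5% tragacanth mucilage). After overnight starvation, rats were killed under CO2 3 h after the last dose and bled by cardiac puncture. Serum cholesterol and triglyceride were measured by autoanalyzer and expressed as percentage reduction from control levels, with Student's t test.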

[2] = test system: Rattus norvegicus; assay: Hypolipidemic activity was measured as reduction in rat serum triglyceride after oral administration in male Wistar rats at 30 mg / (kg day); format: functional; method in brief: as §1
[3] = test system: Rattus norvegicus; assay: Hypolipidemic activity was measured as reduction in rat serum cholesterol after oral administration in male Wistar rats at 100 mg/(kg day); format: functional; method in brief: as §1
[4] = test system: Rattus norvegicus; assay: Hypolipidemic activity was measured as reduction in rat serum triglyceride after oral administration in male Wistar rats at 100 mg / (kg day); format: functional; method in brief: as §1
[5] = test system: Rattus norvegicus; assay: Hypolipidemic activity was measured as reduction in rat serum triglyceride after oral administration in male Wistar rats at 10 mg / (kg day); format: functional; method in brief: as §1
[6] = test system: Rattus norvegicus; assay: Hypolipidemic activity was measured as reduction in rat serum cholesterol after oral administration in male Wistar rats at 10 mg / (kg day); format: functional; method in brief: as §1
[7] = test system: Rattus norvegicus; assay: Hypolipidemic activity was measured as reduction in rat serum cholesterol after oral administration in male Wistar rats at 100 mg / (kg day); format: functional; method in brief: as §1
[8] = test system: Rattus norvegicus; assay: Minimum effective dose (MED) is the dose (mg/kg)that cause significant reduction in serum cholesterol of 30% compared to concurrent controls.; format: functional; parameters: unit: mg/kg
Method in brief: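 MED was calculated from the log dose/response curve as the dose giving a statistically significant 30% fall in serum cholesterol versus concurrent controls. Measured in the 3-day oral cholesterol-fed rat screen, or in a 2-week test: groups of eight young male Wistar rats on cholesterol/cholic acid-supplemented or normal diet, dosed orally by gavage daily for 14 days, vehicle 0.5% tragacanth mucilage.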

[9] = The therapeutic safety margin (TSM) is the ratio of the minimum lethal dose (mg/kg)to the MED; format: ADME, organism-based; conditions: in vivo
Method in brief: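 Young male Wistar rats, eight per group, on cholesterol/cholic acid-supplemented or normal diet; graded oral gavage doses daily for 14 days; vehicle controls (0.5% tragacanth mucilage). Mortalities recorded to give the minimum lethal daily dose. After overnight fasting, serum cholesterol assayed by autoanalyzer. MED is the dose giving a significant (t test) 30% cholesterol fall, from the log dose/response curve. TSM = minimum lethal dose/MED.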

Work on `Cc1cc(C(c2ccccc2C(C)C)N2CCN(C)CC2)sn1` (stereo not given) yielded a Reduction [1] of 36% and a Reduction [2] of 9%.
Molecule `Cc1cc(C(c2ccc(C(C)C)cc2)C2CCN(C)CC2)sn1` (stereo not given) has a Reduction [3] of 45%, a Reduction [1] of 12% and a Reduction [2] of 32%. The Reduction [4] was 42%.
`CCc1ccc(C(c2sncc2C)N2CCN(CCO)CC2)cc1` (stereo not given) showed a Reduction [1] of 45%, a Reduction [5] of 3% and a Reduction [2] of 51%. For the same molecule, the Reduction [6] was 15%.
In the case of `Cc1cc(C(c2ccc(C(C)(C)C)cc2)N2CCN(C)CC2)sn1` (stereo not given), the Reduction [7] is reported as 25% and the Reduction [4] is reported as 20%.
Work on `Cc1cc(C(c2ccc(OC(C)C)cc2)N2CCN(C)CC2)sn1` (stereo not given) yielded a Reduction [3] of 33% and a Reduction [4] of 31%.
`Cc1cc(C(c2ccc(C(C)C)cc2)N2CCCCC2)sn1` (stereo not given) gave a Reduction [7] of 16% and a Reduction [4] of 1%.
In the case of `Cc1cc(C(c2cccc(C(F)(F)F)c2)N2CCN(C)CC2)sn1` (stereo not given), the Reduction [7] is reported as 8% and the Reduction [4] is reported as 30%.
`Cc1ccccc1C(c1sncc1C)N1CCN(C)CC1` (stereo not given) gave a Reduction [3] of 72% and a Reduction [4] of 64%.
Molecule `Cc1ccc(C(c2cc(C)ns2)N2CCN(C)CC2)cc1` (stereo not given) has a Reduction [7] of 9%.
In the case of `CC(C)c1ccc(C(c2ccns2)N2CCN(CCO)CC2)cc1` (stereo not given), the MED [8] is reported as 5, the Reduction [3] is reported as 74% and the Reduction [1] is reported as 80%. The Reduction [2] was 49%, the therapeutic safety margin (minimum lethal dose / MED) [9] was 40 and the Reduction [4] was 89%.
`Cc1cc(C(c2ccc(C3CCCCC3)cc2)N2CCN(C)CC2)sn1` (stereo not given) gave a Reduction [3] of 64%, a Reduction [1] of 7% and a Reduction [4] of 73%.
Work on `CC(C)OC(=O)C(C)(C)Oc1ccc(C(=O)c2ccc(Cl)cc2)cc1` [FENOFIBRATE] yielded an MED [8] of 200.
In the case of `CCCCOc1ccccc1C(c1cc(C)ns1)N1CCN(C)CC1` (stereo not given), the Reduction [3] is reported as 74%, the Reduction [1] is reported as 32% and the Reduction [2] is reported as 57%. The Reduction [4] was 67%.
Work on `Cc1noc(C)c1C(c1ccccc1Cl)N1CCNCC1` (stereo not given) yielded a Reduction [3] of 87%, a Reduction [1] of 14% and a Reduction [2] of 62%. For the same molecule, the Reduction [4] was 97%.
Work on `Cc1cc(C(O)(c2ccc(C(C)C)cc2)C2CCN(C)CC2)sn1` (stereo not given) yielded a Reduction [3] of 67%, a Reduction [1] of 57% and a Reduction [5] of 25%. For the same molecule, the Reduction [2] was 57%, the Reduction [6] was 28% and the Reduction [4] was 85%.
`Cc1noc(C)c1C(c1ccc(C(C)C)cc1)N1CC[N+](C)(C)CC1` (stereo not given) gave a Reduction [7] of 1% and a Reduction [4] of 28%.
With `Cc1cc(C(c2ccccc2OC(C)C)N2CCN(C)CC2)sn1` (stereo not given) the Reduction [3] was 83% and the Reduction [4] was 86%.
`O=C(O)c1cccnc1` [NIACIN] showed an MED [8] of 400.
With `Cc1cc(C(c2ccc(F)cc2)N2CCN(C)CC2)sn1` (stereo not given) the Reduction [7] was 11% and the Reduction [4] was 15%.
Work on `Cc1cc(C(c2ccc(C(C)C)cc2)N2CCN(C(=O)c3ccccc3)CC2)sn1` (stereo not given) yielded a Reduction [7] of 26% and a Reduction [4] of 16%.
Work on `Cc1cc(C(c2ccc(C(C)C)cc2)N2CCOCC2)sn1` (stereo not given) yielded a Reduction [7] of 7% and a Reduction [4] of 10%.
`CN1CCN(C(c2ccccc2)c2ccccn2)CC1` (stereo not given) gave a Reduction [3] of 81%, a Reduction [1] of 22% and a Reduction [2] of 16%. It also gave a Reduction [4] of 74%.
`Cc1cc(C(OCCN2CCCC2)c2ccc(C(C)C)cc2)sn1` (stereo not given) gave a Reduction [7] of 30% and a Reduction [4] of 2%.
In the case of `Cc1cc(C(SCCN(C)C)c2ccc(C(C)C)cc2)sn1` (stereo not given), the Reduction [3] is reported as 36% and the Reduction [4] is reported as 55%.
`Cc1noc(C)c1C(OC1CCNCC1)c1ccc(C(C)C)cc1` (stereo not given) showed a Reduction [3] of 45%, a Reduction [1] of 4% and a Reduction [2] of 8%. For the same molecule, the Reduction [4] was 23%.
For `Cc1cc(C(c2ccc(C)c(C)c2)N2CCN(C)CC2)sn1` (stereo not given), the Reduction [7] was 11% and the Reduction [4] was 1%.
Work on `CCc1ccccc1C(c1cc(C)ns1)N1CCN(C)CC1` (stereo not given) yielded a Reduction [3] of 81%, a Reduction [1] of 71% and a Reduction [4] of 88%.
Work on `Cc1cc(C(c2ccc(C(C)C)cc2)N2CCN(CCO)CC2)sn1` (stereo not given) yielded an MED [8] of 15, a Reduction [3] of 73% and a Reduction [1] of 67%. The Reduction [5] was 0%, the Reduction [2] was 14% and the Reduction [6] was 23%. It also gave a therapeutic safety margin (minimum lethal dose / MED) [9] of 20 and a Reduction [4] of 73%.
With `Cc1cc(C(c2cccc(Cl)c2)N2CCN(C)CC2)sn1` (stereo not given) the Reduction [3] was 33% and the Reduction [4] was 41%.
Molecule `Cc1cc(C(Nc2cccnc2)c2ccc(C(C)C)cc2)sn1` (stereo not given) has a Reduction [7] of 16% and a Reduction [4] of 5%.
For `Cc1ccccc1C(c1c(C)noc1C)N1CCNCC1` (stereo not given), the Reduction [3] was 76%, the Reduction [1] was 26% and the Reduction [5] was 46%. For the same molecule, the Reduction [2] was 21%, the Reduction [6] was 2% and the Reduction [4] was 80%.
With `Cc1noc(C)c1C(OC1CCCN(C)C1)c1ccc(C(C)C)cc1` (stereo not given) the Reduction [3] was 79%, the Reduction [1] was 38% and the Reduction [5] was 12%. It also gave a Reduction [2] of 16%, a Reduction [6] of 32% and a Reduction [4] of 52%.
`CCOC(=O)C(C)(C)Oc1ccc(Cl)cc1` [CLOFIBRATE] gave an MED [8] of 200.
In the case of `CN1CCN(C(c2ccccc2)c2ccc(Cl)cc2)CC1` (stereo not given) [CHLORCYCLIZINE], the MED [8] is reported as 15 and the therapeutic safety margin (minimum lethal dose / MED) [9] is reported as 10.
`Cc1ccc(C(c2sncc2C)N2CCN(C)CC2)cc1C` (stereo not given) gave a Reduction [3] of 74%, a Reduction [1] of 15% and a Reduction [5] of 21%. The Reduction [2] was 9%, the Reduction [6] was 20% and the Reduction [4] was 73%.
With `Cc1cc(C(c2ccc(OCc3ccccc3)cc2)N2CCN(C)CC2)sn1` (stereo not given) the Reduction [7] was 11% and the Reduction [4] was 34%.
`Cc1ccccc1C(c1nccn1C)N1CCN(C)CC1` (stereo not given) showed a Reduction [7] of 5% and a Reduction [4] of 29%.
`Cc1cnsc1C(c1ccc(CC(C)C)cc1)N1CCN(CCO)CC1` (stereo not given) gave an MED [8] of 6, a Reduction [3] of 85% and a Reduction [1] of 86%. The Reduction [5] was 48%, the Reduction [2] was 81% and the Reduction [6] was 48%. The Reduction [4] was 97%.
In the case of `Cc1cc(C(c2cccc([N+](=O)[O-])c2)N2CCN(C)CC2)sn1` (stereo not given), the Reduction [7] is reported as 2% and the Reduction [4] is reported as 17%.
With `CCOC(=O)N1CCN(C(c2ccc(C(C)C)cc2)c2cc(C)ns2)CC1` (stereo not given) the Reduction [7] was 10% and the Reduction [4] was 6%.
Molecule `Cc1cc(C(OCCN(C)C)c2ccc(C(C)C)cc2)sn1` (stereo not given) has a Reduction [3] of 45%, a Reduction [1] of 3% and a Reduction [2] of 36%. The Reduction [4] was 41%.
For `Cc1cc(C(c2ccc(C(C)C)cc2)N2CC(C)NC(C)C2)sn1` (stereo not given), the Reduction [7] was 16% and the Reduction [4] was 32%.
Molecule `Cc1nc(C)c(C(c2ccccc2Cl)N2CCN(C)CC2)s1` (stereo not given) has a Reduction [3] of 78% and a Reduction [4] of 79%.
For `Cc1cc(C(c2ccc(Oc3ccccc3)cc2)N2CCN(C)CC2)sn1` (stereo not given), the Reduction [3] was 42%, the Reduction [1] was 17% and the Reduction [2] was 25%. It also gave a Reduction [4] of 59%.
Molecule `Cc1cnsc1C(c1ccccc1Cl)N1CCN(C)CC1` (stereo not given) has an MED [8] of 20, a Reduction [3] of 80% and a Reduction [1] of 44%. For the same molecule, the Reduction [5] was 1%, the Reduction [2] was 10% and the Reduction [6] was 16%. For the same molecule, the therapeutic safety margin (minimum lethal dose / MED) [9] was less than 20 and the Reduction [4] was 90%.
For `CCOc1ccccc1C(c1cc(C)ns1)N1CCN(C)CC1` (stereo not given), the Reduction [7] was 25% and the Reduction [4] was 35%.
Molecule `Cc1noc(C)c1C(c1ccccc1Cl)N1CCN(C)CC1` (stereo not given) has a Reduction [3] of 52%, a Reduction [1] of 7% and a Reduction [2] of 6%. For the same molecule, the Reduction [4] was 41%.
`Cc1cccc(C(c2cc(C)ns2)N2CCN(C)CC2)c1` (stereo not given) showed a Reduction [7] of 26% and a Reduction [4] of 22%.
Work on `Cc1cc(C(c2ccc(C(C)C)cc2)N2CCNCC2)sn1` (stereo in doubt; 66) yielded a Reduction [3] of 68%, a Reduction [1] of 59% and a Reduction [5] of 4%. The Reduction [2] was 23%, the Reduction [6] was 38% and the Reduction [4] was 73%.
